Assay results from ChEMBL document CHEMBL2375298, “Isolation, structure determination, and anti-HIV evaluation of tigliane-type diterpenes and biflavonoid from Stellera chamaejasme” (J Nat Prod, 2013).
The source made the active and inactive calls. The rule behind the calls is not given here.

Assays:
[1] = test system: MT4; experiment: Cytotoxicity against human MT4 cells by CellTitre-Glo luminescent assay; assay type: cell-based
[2] = test system: Human immunodeficiency virus 1; experiment: Antiviral activity against HIV-1 NL4-3 infected in human MT4 cells assessed as inhibition of viral replication after 4 days by ELISA; assay type: functional
In short: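 MT4 cells infected with HIV-1 NL4-3 at MOI 0.001 in presence of graded compound concentrations; fresh medium with compound added 48 h post-infection to sustain growth. Replication measured by p24 ELISA on day 4 post-infection. EC90 (concentration inhibiting replication by 90%) calculated from dose-response.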

[3] = Human immunodeficiency virus 1, NL4-3, MT4, 96 h

Structure (SMILES)	IC50 [1]	EC90 [2, 3]	EC90 [2]
CCCCCCCCCC(=O)O[C@@]12[C@H](OC(=O)c3ccccc3)[C@@H](C)[C@@]3(O)[C@H]([C@@H]1C2(C)C)[C@@H](OO)C(CO)=C[C@]1(O)C(=O)C(C)=C[C@@H]31	3.5 µM	490 nM	
C=C(C)[C@]12C[C@@H](COC(C)=O)[C@@]34O[C@]5(O[C@@H]1[C@@H]3[C@@H]1O[C@]1(CO)[C@@H](O)[C@@]1(O)[C@H]4[C@H]([C@H](C)[C@@H]1OC(=O)c1ccccc1)[C@H](C)CCCCCC[C@H]5O)O2	4.3 µM	0.4 nM	
COc1cc(/C=C/C(=O)OCCCCCCCCCCCCCCCCCCCCCC(=O)OCC(O)CO)ccc1O (configuration not stated)	16.2 µM		
COc1ccc([C@@H]2Oc3cc(O)cc(O)c3C(=O)[C@@H]2[C@H]2C(=O)c3c(O)cc(OC)cc3O[C@H]2c2ccc(OC)cc2)cc1			inactive
CCCCC/C=C\CCC(=O)O[C@@]12[C@H](OC(=O)c3ccccc3)[C@@H](C)[C@@]3(O)[C@@H](C=C(CO)C[C@]4(O)C(=O)C(C)=C[C@@H]34)[C@@H]1C2(C)C	4.7 µM	0.66 nM	
C=C(C)[C@@]12C[C@@H](COC(=O)c3ccccc3)[C@@]34OC5(O[C@@H]1[C@@H]3[C@@H]1O[C@]1(CO)[C@@H](O)[C@@]1(O)[C@H]4[C@H]([C@H](C)[C@@H]1OC(=O)c1ccccc1)[C@H](C)CCCCCC[C@H]5O)O2 [GNIDIMACRIN]	4.3 µM	0.4 nM	
CCCCCCCCCC(=O)O[C@@]12[C@H](OC(=O)c3ccccc3)[C@@H](C)[C@@]3(O)[C@@H](C=C(CO)C[C@]4(O)C(=O)C(C)=C[C@@H]34)[C@@H]1C2(C)C [STELLERARIN]	5.1 µM	0.5 nM	
CC/C=C\C/C=C\CCC(=O)O[C@@]12[C@H](OC(=O)c3ccccc3)[C@@H](C)[C@@]3(O)[C@@H](C=C(CO)C[C@]4(O)C(=O)C(C)=C[C@@H]34)[C@@H]1C2(C)C	7.8 µM	6.8 nM	
O=C(/C=C/CCc1ccccc1)c1ccccc1			inactive
CCCCCCCC(=O)O[C@@]12[C@H](OC(=O)c3ccccc3)[C@@H](C)[C@@]3(O)[C@H]([C@@H]1C2(C)C)[C@@H](OO)C(CO)=C[C@]1(O)C(=O)C(C)=C[C@@H]31	15.8 µM	1520 nM	
COc1ccc([C@@H]2Oc3cc(O)cc(O)c3C(=O)[C@@H]2[C@H]2C(=O)c3c(O)cc(O)cc3O[C@H]2c2ccc(OC)cc2)cc1			inactive
CCCCCCCC(=O)O[C@@]12[C@H](OC(=O)c3ccccc3)[C@@H](C)[C@]3(O)[C@@H]4C=C(C)C(=O)[C@@]4(O)[C@H](O)C(CO)=C[C@H]3[C@@H]1C2(C)C	17.2 µM	3.8 nM	
COc1ccc([C@@H]2Oc3cc(OC)cc(O)c3C(=O)[C@H]2[C@@H]2C(=O)c3c(O)cc(O)cc3O[C@H]2c2ccc(O)cc2)cc1	17.5 µM	4210 nM	
